Tests used:
[1] = system: Mus musculus; test: Neurotoxicity in Swiss albino mouse assessed as effect on motor activity at 1.5 mmol/kg, ip after 30 mins; format: toxicity, organism-based; details: in vivo, 0.5 h
How it was run: (§1)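 Motor activity measured with an activity meter at 0 and 30 min after i.p. dosing, zero time taken as 100%.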

[2] = system: Mus musculus; test: Anticonvulsant activity in Swiss albino mouse assessed as protection against bicuculline-induced convulsion at 3.0 mmol/kg, ip […] measured for 30 mins; format: functional
How it was run: (§2)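 Mice (6 per compound) dosed i.p.; 30 min later given bicuculline 1 mg/kg s.c. (freshly dissolved in 1 ml warmed 0.1 N HCl, made up with 0.9% NaCl), then observed 30 min; percentage anticonvulsion (animals protected) calculated. Dose-response runs used 10 animals per dose.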

[3] = system: Mus musculus; test: Neurotoxicity in Swiss albino mouse assessed as inability to climb up backwards in a glass tube within 30 seconds at 0.75 mmol/kg, ip measured after 15 and 25 mins by Chimney test; format: toxicity, organism-based; details: in vivo
How it was run: (§3)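 Chimney test: 15 and 25 min after i.p. dosing (3.0, 1.5, 0.75, 0.375 mmol/kg), inability of mice to climb backwards up a glass tube 25 cm long, 3 cm inner diameter, within 30 s recorded as neurological deficit.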

[4] = system: Mus musculus; test: Anticonvulsant activity in Swiss albino mouse assessed as protection against pentylenetetrazole-induced convulsion at 0.37 mmol/kg, ip treated 30 mins before pentylenetetrazole measured for 30 mins
[5] = system: Mus musculus; test: Anticonvulsant activity in Swiss albino mouse assessed as protection against bicuculline-induced convulsion at 0.37 mmol/kg, ip […] measured for 30 mins; format: functional; how it was run: as §2
[6] = system: Mus musculus; test: Anticonvulsant activity in Swiss albino mouse assessed as protection against pentylenetetrazole-induced convulsion at 0.75 mmol/kg, ip treated after 30 mins of pentylenetetrazole measured for 30 mins; format: functional
[7] = system: Mus musculus; test: Hypnotic activity in Swiss albino mouse assessed as righting reflex at 3 mmol/kg, ip; format: ADME, organism-based; details: in vivo
[8] = system: Mus musculus; test: Anticonvulsant activity in Swiss albino mouse assessed as protection against maximal electroshock-induced convulsion at 1.5 mmol/kg, ip […]; format: functional
How it was run: (§4)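 Test compound given i.p. to mice; 30 min later, electric shock was applied through the ears while the mice were hand-restrained. The mice were then released to observe the maximal seizure. Each dose was tested in 10 animals and the percentage protected was recorded.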

[9] = system: Mus musculus; test: Anticonvulsant activity in Swiss albino mouse assessed as protection against maximal electroshock-induced convulsion at 0.75 mmol/kg, ip […]; format: functional
How it was run: (§5)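 Test agent given i.p. to mice; 30 min later electric shock applied through the ears, animals released immediately to observe maximal seizure; percentage protected recorded (10 animals per dose in dose-response runs).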

[10] = system: Mus musculus; test: Hypnotic activity in Swiss albino mouse assessed as righting reflex at 1.5 mmol/kg, ip; format: ADME, organism-based; details: in vivo
[11] = Toxicity in Swiss albino mouse assessed as mortality at 3 mmol/kg, ip measured 7 to 11 mins before pentylenetetrazole challenge; format: organism-based; details: in vivo, read-out: Activity
How it was run: (§6)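 Compounds given i.p. at 3.0, 1.5, 0.75 and 0.375 mmol/kg to 6 mice per compound. Deaths occurring before the PTZ injection were recorded. PTZ (83 mg/kg s.c.) followed 30 min after compound dosing.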

[12] = system: Mus musculus; test: Neurotoxicity in Swiss albino mouse assessed as inability to climb up backwards in a glass tube within 30 seconds at 3 mmol/kg, ip measured after 15 and 25 mins by Chimney test; format: toxicity, organism-based; details: in vivo; how it was run: as §3
[13] = system: Mus musculus; test: Anticonvulsant activity in Swiss albino mouse assessed as protection against pentylenetetrazole-induced convulsion at 1.5 mmol/kg, ip treated after 30 mins of pentylenetetrazole measured for 30 mins; format: functional
[14] = Therapeutic index, ratio of LD50 for Swiss albino mouse to ED50 for anticonvulsant activity in Swiss albino mouse; format: organism-based; details: in vivo, read-out: Ratio LD50/ED50
How it was run: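 TI was calculated as LD50/ED50. ED50 came from dose-response curves in 10 mice per dose. LD50 was determined by the Spearman–Karber method, with doses at equal logarithmic intervals.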

[15] = system: Mus musculus; test: Anticonvulsant activity in Swiss albino mouse assessed as protection against bicuculline-induced convulsion at 1.5 mmol/kg, ip […] measured for 30 mins; format: functional; how it was run: as §2
[16] = system: Mus musculus; test: Neurotoxicity in Swiss albino mouse assessed as effect on motor activity at 0.75 mmol/kg, ip after 30 mins; format: toxicity, organism-based; details: in vivo, 0.5 h; how it was run: as §1
[17] = system: Mus musculus; test: Neurotoxicity in Swiss albino mouse assessed as effect on motor activity at 3 mmol/kg, ip after 30 mins; format: toxicity, organism-based; details: in vivo, 0.5 h; how it was run: as §1
[18] = Toxicity in Swiss albino mouse by Spearman-Karber method; format: organism-based; details: in vivo
How it was run: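 LD50 in mice was determined by the Spearman–Karber method, with doses chosen at equal logarithmic intervals. 95% confidence limits were reported.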

[19] = system: Mus musculus; test: Anticonvulsant activity in Swiss albino mouse assessed as protection against bicuculline-induced convulsion at 0.75 mmol/kg, ip […] measured for 30 mins; format: functional; how it was run: as §2
[20] = species on record: Mus musculus; test: Protective index, ratio of TD50 for Swiss albino mouse to ED50 for anticonvulsant activity in Swiss albino mouse; format: functional
How it was run: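 TD50 (median sedative dose) divided by ED50 (median effective dose), from dose-response curves at 10 mice per dose; 95% confidence limits given.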

[21] = system: Mus musculus; test: Anticonvulsant activity in Swiss albino mouse assessed as protection against pentylenetetrazole-induced convulsion at 3 mmol/kg, ip treated after 30 mins of pentylenetetrazole measured for 30 mins; format: functional
[22] = system: Mus musculus; test: Anticonvulsant activity in Swiss albino mouse assessed as protection against picrotoxin-induced convulsion at 0.75 mmol/kg, ip […] measured for 30 mins; format: functional
How it was run: (§7)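 Test compound given i.p.; 30 min later, picrotoxin 3.15 mg/kg s.c. was injected. Picrotoxin was freshly dissolved in 1 ml warmed 0.1 N HCl and made up with 0.9% NaCl. Each dose was tested in 10 animals and the percentage of mice protected from clonic convulsions was recorded.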

[23] = system: Mus musculus; test: Anticonvulsant activity in Swiss albino mouse assessed as protection against maximal electroshock-induced convulsion at 3.0 mmol/kg, ip […]; format: functional; how it was run: as §5
[24] = system: Mus musculus; test: Hypnotic activity in Swiss albino mouse assessed as righting reflex at 0.75 mmol/kg, ip; format: ADME, organism-based; details: in vivo
[25] = system: Mus musculus; test: Anticonvulsant activity in Swiss albino mouse assessed as protection against picrotoxin-induced convulsion at 1.5 mmol/kg, ip […] measured for 30 mins; format: functional; how it was run: as §7
[26] = system: Mus musculus; test: Anticonvulsant activity in ip dosed Swiss albino mouse assessed as protection against maximal electroshock-induced convulsion; format: functional; how it was run: as §5
[27] = Toxicity in ip dosed Swiss albino mouse assessed as sedative effect; format: organism-based; details: in vivo
[28] = system: Mus musculus; test: Anticonvulsant activity in Swiss albino mouse assessed as protection against maximal electroshock-induced convulsion at 0.37 mmol/kg, ip […]; format: functional; how it was run: as §4
[29] = system: Mus musculus; test: Neurotoxicity in Swiss albino mouse assessed as inability to climb up backwards in a glass tube within 30 seconds at 1.5 mmol/kg, ip measured after 15 and 25 mins by Chimney test; format: toxicity, organism-based; details: in vivo; how it was run: as §3
[30] = system: Mus musculus; test: Neurotoxicity in Swiss albino mouse assessed as inability to climb up backwards in a glass tube within 30 seconds at 0.37 mmol/kg, ip measured after 15 and 25 mins by Chimney test; format: toxicity, organism-based; details: in vivo; how it was run: as §3
[31] = system: Mus musculus; test: Neurotoxicity in Swiss albino mouse assessed as effect on motor activity at 0.375 mmol/kg, ip after 30 mins; format: toxicity, organism-based; details: in vivo, 0.5 h; how it was run: as §1
[32] = system: Mus musculus; test: Hypnotic activity in Swiss albino mouse assessed as righting reflex at 0.375 mmol/kg, ip; format: ADME, organism-based; details: in vivo
[33] = system: Mus musculus; test: Neurotoxicity in Swiss albino mouse assessed as inability to climb up backwards in a glass tube within 30 seconds at 0.375 mmol/kg, ip measured after 15 and 25 mins by Chimney test; format: toxicity, organism-based; details: in vivo; how it was run: as §3
[34] = Toxicity in Swiss albino mouse assessed as mortality at 0.75 mmol/kg, ip measured 7 to 11 mins before pentylenetetrazole challenge; format: organism-based; details: in vivo, read-out: Activity; how it was run: as §6
[35] = Toxicity in Swiss albino mouse assessed as mortality at 1.5 mmol/kg, ip measured 7 to 11 mins before pentylenetetrazole challenge; format: organism-based; details: in vivo, read-out: Activity; how it was run: as §6
[36] = Toxicity in Swiss albino mouse assessed as mortality at 0.375 mmol/kg, ip measured 7 to 11 mins before pentylenetetrazole challenge; format: organism-based; details: in vivo, read-out: Activity; how it was run: as §6
[37] = system: Mus musculus; test: Anticonvulsant activity in Swiss albino mouse assessed as protection against pentylenetetrazole-induced convulsion at 0.375 mmol/kg, ip treated after 30 mins of pentylenetetrazole measured for 30 mins; format: functional
[38] = system: Mus musculus; test: Anticonvulsant activity in Swiss albino mouse assessed as protection against pentylenetetrazole-induced convulsion at 1.38 mmol/kg, ip treated after 30 mins of pentylenetetrazole measured for 30 mins; format: functional
[39] = Toxicity in Swiss albino mouse assessed as mortality at 1.38 mmol/kg, sc; format: organism-based; details: in vivo, read-out: Activity
[40] = system: Mus musculus; test: Neurotoxicity in Swiss albino mouse assessed as inability to climb up backwards in a glass tube within 30 seconds at 1.38 mmol/kg, ip measured after 15 and 25 mins by Chimney test; format: toxicity, organism-based; details: in vivo
How it was run: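 Chimney test: at 15 and 25 min after dosing, inability of mice to climb backwards up a glass tube (25 cm long, 3 cm inner diameter) within 30 s was scored as neurological deficit.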

Compound	Activity [1] [%]	Activity [2] [%]	Activity [3] [%]	Activity [4] [%]	Activity [5] [%]	Activity [6] [%]	Activity [7] [%]	Activity [8] [%]	Activity [9] [%]	Activity [10] [%]	mortality [11] [%]	Activity [12] [%]	Activity [13] [%]	selectivity ratio [14]	Activity [15] [%]	Activity [16] [%]	Activity [17] [%]	LD50 [18] [mg/kg]	Activity [24] [%]	Activity [29] [%]	also measured
S=C1CCCN2C=C(Br)SC2=N1	84	100	0	25	0	50	40	40	10	14	0	100	100	1.51	50	52	92	380	0	25	Activity [19]: 10%; Ratio TD50/ED50 [20]: 1.58; Activity [21]: 100%; Activity [22]: 20%; Activity [23]: 70%; Activity [25]: 66%; ED50 [26]: 252 mg/kg; TD50 [27]: 398 mg/kg; Activity [28]: 0%; Activity [30]: 0%
S=C1CCCN2C=CSC2=N1	11		30			0				0			0			26			0	100	Activity [31]: 30%; Activity [32]: 0%; Activity [33]: 10%; mortality [34]: 10%; mortality [35]: 50%; mortality [36]: 0%; Activity [37]: 0%
CCCC(CCC)C(=O)[O-].[Na+] [VALPROATE SODIUM]																					Activity [38]: 100%; mortality [39]: 0%; Activity [40]: 100%
O=C1CCCN2C(=N1)Sc1cc(Cl)ccc12	33	100	0	0	10	25	20	0	0	0	0	100	50	1.62	66	20	67	617	0	25	mortality [34]: 0%; mortality [35]: 0%; Activity [19]: 10%; Ratio TD50/ED50 [20]: 1.09; Activity [21]: 100%; Activity [23]: 33%; Activity [25]: 20%; ED50 [26]: 380 mg/kg; TD50 [27]: 417 mg/kg; Activity [28]: 0%; Activity [30]: 0%
